From ChEMBL document CHEMBL1147875, “Novel 1-oxyl-2-substitutedphenyl-4,4,5,5-tetramethylimidazolines: synthesis, selectively analgesic action, and QSAR analysis” (2007)

Legend:
[1] = tested on: Mus musculus; test: Effect on bleeding time in ICR mouse tail at 1.3 mmol/kg, ip after 5 mins; assay type: functional
Summary of the method: (§1)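 Mice given 1.30 mmol/kg body weight. Tail bleeding time measured before dosing and at 5, 15, 30 and 60 min after dosing. Saline as vehicle control.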

[2] = tested on: Mus musculus; test: Effect on bleeding time in ICR mouse tail at 1.3 mmol/kg, ip after 15 mins; assay type: functional; summary of the method: as §1
[3] = tested on: Mus musculus; test: Analgesic activity in ICR mouse assessed as pain threshold variation at 0.13 mmol/kg, ip after 30 mins by tail flick test; assay type: functional
Summary of the method: (§2)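 Male ICR mice (25 2 g), 12/12 light/dark cycle, 21 2 °C, acclimated one day. Single ip injection in 0.2 ml saline with 0.01 ml DMSO and 0.02 ml Tween 80. Tail-flick pain threshold measured before dosing (BPT) and at 30 min intervals for 150 min. PTV = (post-dose threshold − BPT)/BPT, averaged per animal. Saline controls; ANOVA, p < 0.05.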

[4] = tested on: Mus musculus; test: Analgesic activity in ICR mouse assessed as pain threshold variation at 0.13 mmol/kg, ip after 60 mins by tail flick test; assay type: functional; summary of the method: as §2
[5] = tested on: Aorta; test: Vasorelaxant activity in rat aortic strips assessed as inhibition of noradrenaline-induced vasoconstriction at 100 umol/l; assay type: functional; parameters: scale not given: the % may be the effect or the level left
[6] = tested on: Mus musculus; test: Effect on bleeding time in ICR mouse tail at 1.3 mmol/kg, ip after 30 mins; assay type: functional; summary of the method: as §1
[7] = tested on: Mus musculus; test: Analgesic activity in ICR mouse assessed as pain threshold variation at 0.13 mmol/kg, ip after 120 mins by tail flick test; assay type: functional; summary of the method: as §2
[8] = tested on: Mus musculus; test: Analgesic activity in ICR mouse assessed as pain threshold variation at 0.13 mmol/kg, ip after 90 mins by tail flick test; assay type: functional; summary of the method: as §2
[9] = tested on: Mus musculus; test: Effect on bleeding time in ICR mouse tail at 1.3 mmol/kg, ip after 60 mins; assay type: functional; summary of the method: as §1
[10] = tested on: Aorta; test: Vasorelaxant activity in rat aortic strips assessed as inhibition of noradrenaline-induced vasoconstriction at 500 umol/l; assay type: functional; parameters: scale not given: the % may be the effect or the level left
[11] = tested on: Aorta; test: Vasorelaxant activity in rat aortic strips assessed as inhibition of noradrenaline-induced vasoconstriction at 20 umol/l; assay type: functional; parameters: scale not given: the % may be the effect or the level left
[12] = tested on: Mus musculus; test: Analgesic activity in ICR mouse assessed as pain threshold variation at 0.13 mmol/kg, ip after 150 mins by tail flick test; assay type: functional; summary of the method: as §2
[13] = tested on: Mus musculus; test: Analgesic activity in ICR mouse assessed as pain threshold variation at 0.013 mmol/kg, ip after 150 mins by tail flick test; assay type: functional, organism-based; summary of the method: as §2
[14] = tested on: Mus musculus; test: Analgesic activity in ICR mouse assessed as pain threshold variation at 0.0013 mmol/kg, ip after 120 mins by tail flick test; assay type: functional, organism-based; summary of the method: as §2
[15] = tested on: Mus musculus; test: Analgesic activity in ICR mouse assessed as pain threshold variation at 0.013 mmol/kg, ip after 60 mins by tail flick test; assay type: functional, organism-based; summary of the method: as §2
[16] = tested on: Mus musculus; test: Analgesic activity in ICR mouse assessed as pain threshold variation at 0.013 mmol/kg, ip after 30 mins by tail flick test; assay type: functional, organism-based; summary of the method: as §2
[17] = tested on: Mus musculus; test: Analgesic activity in ICR mouse assessed as pain threshold variation at 0.013 mmol/kg, ip after 120 mins by tail flick test; assay type: functional, organism-based; summary of the method: as §2
[18] = tested on: Mus musculus; test: Analgesic activity in ICR mouse assessed as pain threshold variation at 0.0013 mmol/kg, ip after 30 mins by tail flick test; assay type: functional, organism-based; summary of the method: as §2
[19] = tested on: Mus musculus; test: Analgesic activity in ICR mouse assessed as pain threshold variation at 0.0013 mmol/kg, ip after 60 mins by tail flick test; assay type: functional, organism-based; summary of the method: as §2
[20] = tested on: Mus musculus; test: Analgesic activity in ICR mouse assessed as pain threshold variation at 0.013 mmol/kg, ip after 90 mins by tail flick test; assay type: functional, organism-based; summary of the method: as §2
[21] = tested on: Mus musculus; test: Analgesic activity in ICR mouse assessed as pain threshold variation at 0.0013 mmol/kg, ip after 150 mins by tail flick test; assay type: functional, organism-based; summary of the method: as §2
[22] = tested on: Mus musculus; test: Analgesic activity in ICR mouse assessed as pain threshold variation at 0.0013 mmol/kg, ip after 90 mins by tail flick test; assay type: functional, organism-based; summary of the method: as §2

Row | Structure (SMILES) | TIME [1] | TIME [2] | Activity [3] | Activity [4] | Activity [5] | TIME [6] | Activity [7] | Activity [8] | TIME [9] | Activity [10] | Activity [11] | Activity [12] | also measured
1 | CC1(C)N=C(c2ccc(Cl)cc2Cl)N([O])C1(C)C | 0.0329 h | 0.033 h | 39.6 | 63.3 | 23% | 0.0326 h | 30.5 | 48.4 | 0.0327 h | 34.8% | 6.86% | 14.8 | 
2 | CC1(C)N=C(c2ccc(Br)cc2)N([O])C1(C)C | 0.0324 h | 0.0326 h | 41.3 | 35.6 | 23% | 0.0324 h | 60 | 59.8 | 0.0326 h | 34.8% | 6.89% | 76.5 | 
3 | CC1(C)N=C(c2ccccc2)N(O)C1(C)C |  |  | 40.6 | 36.99 | 11.04% |  | 32.14 | 34 |  | 17.25% | 5.44% | 33.48 | Time [1]: 118.2 s; Time [2]: 117.4 s; Time [6]: 119.3 s; Time [9]: 118.2 s
4 | CC1(C)N=C(c2cccc([N+](=O)[O-])c2)N([O])C1(C)C | 0.0329 h | 0.0324 h | 49.8 | 66.4 | 22.1% | 0.0327 h | 43.5 | 47.4 | 0.0328 h | 34.3% | 6.72% | 41.8 | 
5 | CC1(C)N=C(c2ccccc2O)N([O])C1(C)C | 0.0324 h | 0.0329 h | 48.6 | 45.4 | 13.4% | 0.0325 h | 70.2 | 64.2 | 0.0324 h | 20.3% | 6.01% | 62.2 | 
6 | COc1ccc(C2=NC(C)(C)C(C)(C)N2[O])cc1O | 0.0326 h | 0.0325 h | 33.1 | 48.2 | 11% | 0.0328 h | 56.4 | 48.4 | 0.0326 h | 16.6% | 5.36% | 59.8 | 
7 | CC1(C)N=C(c2ccccc2[N+](=O)[O-])N([O])C1(C)C | 0.0326 h | 0.0327 h | 38.4 | 66.9 | 20.4% | 0.0326 h | 23.4 | 57.2 | 0.0324 h | 35.6% | 6.98% | 19.7 | 
8 | CN(C)c1ccc(C2=NC(C)(C)C(C)(C)N2[O])cc1 | 0.0331 h | 0.033 h | 30.4 | 35.5 | 26% | 0.0329 h | 34.3 | 36.2 | 0.0327 h | 40% | 8.02% | 27.9 | 
9 | CC1(C)N=C(c2ccc(O)cc2)N([O])C1(C)C | 0.0328 h | 0.0325 h | 55.7 | 70.8 | 7.66% | 0.0326 h | 55.5 | 75.9 | 0.0327 h | 8.71% | 5.36% | 29.9 | 
10 | COc1cc(C2=NC(C)(C)C(C)(C)N2[O])ccc1O | 0.0327 h | 0.0323 h | 54.2 | 42.9 | 6.09% | 0.0327 h | 43.2 | 66.3 | 0.0329 h | 6.55% | 5.98% | 40.9 | 
11 | COc1ccc(C2=NC(C)(C)C(C)(C)N2[O])cc1 | 0.0327 h | 0.0324 h | 35.3 | 103 | 23.1% | 0.0331 h | 68.7 | 99.3 | 0.0331 h | 35.1% | 6.88% | 53 | Activity [13]: 34.4; Activity [14]: 38.4; Activity [15]: 89.7; Activity [16]: 25; Activity [17]: 50.2; Activity [18]: 14.9; Activity [19]: 55.2; Activity [20]: 82.5; Activity [21]: 22.6; Activity [22]: 50.5
12 | COc1ccc(C2=NC(C)(C)C(C)(C)N2[O])cc1OC | 0.0329 h | 0.033 h | 44.9 | 60.2 | 22.3% | 0.0332 h | 78.4 | 59.5 | 0.0335 h | 33.7% | 6.66% | 55.6 | 
13 | CC1(C)N=C(c2cccc(O)c2)N([O])C1(C)C | 0.033 h | 0.0326 h | 49.6 | 50.3 | 23% | 0.0331 h | 72.7 | 54 | 0.0326 h | 35.7% | 7.06% | 70.8 | Activity [13]: 52.1; Activity [14]: 35.2; Activity [15]: 37.8; Activity [16]: 35.7; Activity [17]: 59.9; Activity [18]: 24.2; Activity [19]: 25.6; Activity [20]: 42.8; Activity [21]: 33.5; Activity [22]: 30.7
14 | COc1ccc(C2=NC(C)(C)C(C)(C)N2[O])c(OC)c1 | 0.0331 h | 0.0324 h | 42 | 59.7 | 24% | 0.0327 h | 71.2 | 62.5 | 0.0328 h | 37.1% | 7.33% | 32.4 | 
15 | CC1(C)N=C(c2ccc(Cl)c(Cl)c2)N([O])C1(C)C | 0.0334 h | 0.0331 h | 50.6 | 72.8 | 22.7% | 0.0331 h | 28.8 | 55.7 | 0.033 h | 34.4% | 6.74% | 27 | 
16 | CC1(C)N=C(c2ccc([N+](=O)[O-])cc2)N([O])C1(C)C | 0.0332 h | 0.0331 h | 56.5 | 60.5 | 24.4% | 0.0329 h | 35.9 | 58 | 0.033 h | 36.5% | 7.36% | 52.3 | 
17 | Cc1ccc(C2=NC(C)(C)C(C)(C)N2[O])cc1 | 0.0327 h | 0.0324 h | 40.2 | 53.6 | 20% | 0.0328 h | 35.2 | 43.7 | 0.0328 h | 31.8% | 7% | 25.5 | 
18 | CC1(C)N=C(c2ccccc2F)N([O])C1(C)C | 0.0331 h | 0.0329 h | 62.2 | 67.8 | 14.9% | 0.0328 h | 62 | 63.3 | 0.0326 h | 23.4% | 5% | 86.8 | Activity [13]: 64.5; Activity [14]: 30.4; Activity [15]: 51.3; Activity [16]: 49.3; Activity [17]: 49.8; Activity [18]: 31.3; Activity [19]: 33.5; Activity [20]: 50.7; Activity [21]: 44.5; Activity [22]: 31.8
19 | CC1(C)N=C(c2ccc(Cl)cc2)N([O])C1(C)C | 0.0331 h | 0.0326 h | 59.3 | 66.3 | 23.8% | 0.0328 h | 50.8 | 61.7 | 0.0326 h | 36.6% | 7.19% | 84.5 | 
20 | CC1(C)N=C(c2ccc3c(c2)OCO3)N([O])C1(C)C | 0.0326 h | 0.0324 h | 52.8 | 65 | 24.5% | 0.0328 h | 58.3 | 74 | 0.0324 h | 37.4% | 8.1% | 25.4 | 
